# Hits are enriched below; roughly 3.1% of the tested compounds scored in any of these assays.
# ADAM17 inh: ADAM17 inhibitors, primary screen, biochemical, QFRET. Disintegrin and metalloproteinase domain-containing protein 17 (Homo sapiens), P78536. recombinant ADAM17, EDANS/DABCYL FRET peptide cleavage. inhibition, % at 6.95 µM. hit rate 0.83% among 370,000. AID 720648, 2013;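 active means inhibition above the mean of compounds lying between control limits plus 3 SD, set per campaign, cut at about 8.5% in these data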;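 further: 0% = DMSO-only wells as the low control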
# Target sequence (P78536 215-824 limits assumed): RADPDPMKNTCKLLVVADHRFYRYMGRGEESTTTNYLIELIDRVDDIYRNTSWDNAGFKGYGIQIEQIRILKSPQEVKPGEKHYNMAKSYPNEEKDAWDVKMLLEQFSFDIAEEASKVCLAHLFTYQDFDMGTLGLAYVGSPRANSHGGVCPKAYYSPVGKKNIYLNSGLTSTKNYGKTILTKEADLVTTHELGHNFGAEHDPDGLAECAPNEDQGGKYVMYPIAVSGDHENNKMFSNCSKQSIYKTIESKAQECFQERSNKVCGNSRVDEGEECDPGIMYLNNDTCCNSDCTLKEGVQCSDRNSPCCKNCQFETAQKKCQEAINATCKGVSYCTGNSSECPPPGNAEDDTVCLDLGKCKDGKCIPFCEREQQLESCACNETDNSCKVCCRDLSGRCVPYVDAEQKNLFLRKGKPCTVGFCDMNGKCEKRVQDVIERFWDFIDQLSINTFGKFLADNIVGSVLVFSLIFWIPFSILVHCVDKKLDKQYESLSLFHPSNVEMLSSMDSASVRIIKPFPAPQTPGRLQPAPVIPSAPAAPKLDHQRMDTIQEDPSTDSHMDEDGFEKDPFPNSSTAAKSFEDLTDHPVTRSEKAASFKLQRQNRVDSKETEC
# MPTP inh: mitochondrial permeability transition pore inhibitors, primary screen, biochemical, isolated mouse mitochondria, absorbance | inhibition, % at 10 µM | AID 602449, 2012 | Ca2+ swelling absorbance, 30 min | hit rate 1.4% among 360,000;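 active means inhibition of 50% or more, scaled per plate between neutral and stimulator controls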;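 further: 0% = DMSO wells given calcium and 100% = 1 mM EGTA wells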
# V-ATPase pHluor: regulators of yeast V-ATPase proton pumping, primary screen, pHLuorin cytosolic pH fluorescence; S. cerevisiae; response, % at 10 µM; hit rate 0.37% among 350,000; in the data active means response mostly above about 7.3%, no sharp cut-off; inactive means mostly below about 5.4%; further: actives read high
# aDG glyco act: activators of alpha-DG glycosylation, primary screen, uHTS, Pro5-aDG cells, AlphaScreen. activation, % at 10 µM. AID 624168, 2012. alpha-DG glycosylation AlphaScreen (IIH6); 0% Pro5, 100% B10-LARGE cell signal. hit rate 0.22% among 360,000;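 active means activation of at least 8% versus controls, or a plate z-score of at least 8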;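 further: Pro5 are CHO cells carrying HIG-tagged alpha-DG that lacks glycosylation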
# Hep lipid drop: inhibitors of hepatocyte lipid droplet formation, primary screen, imaging, high-throughput imaging, BODIPY stain. inhibition, % at 6.5 µM. hit rate 0.4% among 240,000. AML12 mouse hepatocytes, oleate lipid droplets;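 active means lipid droplet intensity inhibited by at least 50%, with more than 500 cells counted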
#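 Test system: AML12 hepatocytes (mouse); reagent: oleate loading, 100 µM; dosing: one dose, 6.5 µM compound; incubation: overnight exposure; signal: fluorescence imaging, 20x objective, two fields per well; read-out basis: % inhibition of corrected integrated BODIPY droplet signal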
# ADAM10 inh: human ADAM10 inhibitors, primary screen, biochemical, QFRET, HTS; Disintegrin and metalloproteinase domain-containing protein 10 (Homo sapiens), O14672; recombinant ADAM10, EDANS/DABCYL FRET peptide cleavage, 3 h; inhibition, % at 7 µM; hit rate 0.62% among 370,000;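 active means inhibition above a per-campaign cutoff equal to the mean of compounds falling between control-based bounds plus 3 SD, cut at about 20% in these data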;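 further: 0% = DMSO wells while the 100% control is not disclosed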
# Rh123 counter: fluorescence retest of MPTP screen hits in isolated mitochondria, single concentration; AID 624504, 2012; inhibition, % at 10 µM; membrane potential, Rhodamine 123 fluorescence; hit rate 78% among 5,000; shares compounds with MPTP inh; in the data active means inhibition above about 22%;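 further: 0% = DMSO vehicle and 100% = positive control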
# MPTP abs DR: mitochondrial permeability transition pore inhibitors, dose response, biochemical, absorbance, uHTS hits | shares compounds with MPTP inh | isolated mitochondria swelling | IC50, µM | hit rate 58% among 780; in the data active means IC50 below about 20 µM
# MPTP counter DR: fluorescent counter-screen in isolated mitochondria, dose response, counter-screen for MPTP inhibitor project, biochemical, fluorescence, uHTS hits | shares compounds with MPTP inh | isolated mitochondria counterscreen, fluorescence read-out | IC50, µM | hit rate 49% among 780 | AID 651564, 2012; in the data active means IC50 below about 80 µM
# * hit, by the source's call; i = inactive; / = not tested or not shown; ! = repeats disagree.
SMILES,ADAM17 inh,MPTP inh,V-ATPase pHluor,aDG glyco act,Hep lipid drop,ADAM10 inh,Rh123 counter,others
Cc1cccc(C)c1NS(=O)(=O)c1ccc(NC(=O)c2ccc(Cl)c([N+](=O)[O-])c2)cc1,0,74*,2,0,37,-4,81*,
Cc1cc(C)cc(N(CC(=O)NC2CCC(C)CC2)S(=O)(=O)c2ccc(C)c(C)c2)c1 (stereo unspecified),-3,/,/,/,/,-4,/,
CCCC1CCC2(CC1)CCC2OC(=S)Nc1ccc(N(C)C)cc1 (stereo unspecified),-2,/,/,/,/,1,/,
Clc1cccc(N/N=C(\Cc2nc3ccccc3[nH]2)c2ccccc2)c1,-4,72*,-2,0,-40,-15,70*,
S=C(Nc1ccccc1Cl)Nc1ccc(Cl)cc1Cl,0,14,4,0,/,2,/,
Cc1cc(C)c(O)c(-c2cc(C(=O)Nc3cccnc3)[nH]n2)c1,2,59*,4,0,8,5,60*,
CCN(CC)S(=O)(=O)c1ccc(Oc2ccccc2OC)cc1,3,0,-5,0,-7,9,/,
Cc1ccc(CC(=O)Nc2ncc([N+](=O)[O-])s2)cc1,1,66*,-1,0,2,2,90*,
S=C(NCc1ccccc1)NCc1ccc(CNC(=S)NCc2ccccc2)cc1,8,79*,7,1,-4,10,90*,
C=CCN1C(=O)[C@H](CC(=O)N2CCSCC2)[C@@]2(C(=O)OCC)CCCC=C12,0,/,/,/,/,1,/,
C=CCCc1ccc(C#N)c(SCc2c(C(=O)OCC)c3cc(OC(C)=O)c(Br)cc3n2C)n1,/,71*,2,3,2,/,76*,
CSc1cccc(NC(=O)C(=O)NCc2ccccc2)c1,2,1,2,0,14,5,/,
O=C(NC(NC(=S)Nc1c(Cl)cc(Cl)cc1Cl)C(Cl)(Cl)Cl)OCc1ccccc1 (stereo unspecified),-2,78*,1,2,-14,1,63*,
CCCNCc1cc(Cl)c(OCC)c(Cl)c1,0,-1,2,0,-8,4,/,
CC/C(Cc1ccccc1)=N/NC(=O)CNC(=O)c1ccc(Cl)cc1Cl,5,-1,1,0,-7,5,/,
Cc1ccc(S(=O)(=O)N(C)C)cc1NC(=S)NC(C)CCC(C)C (stereo unspecified),2,57*,-2,0,-36,3,73*,
O=[N+]([O-])c1ccc(/C=N/Nc2ccc3ccccc3c2)o1,3,79*,-2,0,36,6,32*,
CCOC(=O)C1=C(C)c2ccccc2N(C(=O)OC)C1(C)C(=O)OCC (stereo unspecified),-5,0,-1,0,/,-12,/,
CCCCc1c(-c2ccccc2)ncn1CCc1ccccc1OC,2,4,/,0,/,4,/,
O=[N+]([O-])c1c(O)c(Cl)cc(Cl)c1Cl (tested in a mixture with another compound),1,78*,-2,0,/,5,86*,
CN(C)C(=O)Nc1ccccc1CC[N+](=O)[O-],0,-1,-1,0,16,1,/,
COc1cccc(S(=O)(=O)NCc2ccc(C(=O)Nc3ccc(Cl)cc3)cc2)c1,4,1,-6,0,-2,5,/,
Cc1nnc(SC(C(=O)Nc2ccc(Cl)c([N+](=O)[O-])c2)c2ccccc2)[nH]c1=O (stereo unspecified),-3,74*,0,0,0,-2,51*,
C=CCN(C(=O)c1cccc(S(=O)(=O)N2CCN(C)CC2)c1)c1nc(-c2ccccc2)cs1,2,73*,-4,0,-2,12,6,MPTP abs DR=i;MPTP counter DR=76*
Cc1nc(SCc2nc3ccc(Br)cc3[nH]2)c2oc3ccccc3c2n1,0,44,0,0,/,-3,/,
SMILES,ADAM17 inh,MPTP inh,V-ATPase pHluor,aDG glyco act,Hep lipid drop,ADAM10 inh,Rh123 counter,others
Cc1ccc(/C=C2\SC(=S)N(C3CCS(=O)(=O)C3)C2=O)o1 (stereo unspecified),-1,1,1,0,-12,1,/,
COC(=O)c1ccc2nc(Nc3nc4c(F)cc(F)cc4s3)sc2c1,-40,101*,2,0,-2,-98,64*,
Nc1c(C(=O)N2CCN(CCc3ccccc3)CC2)cnn1-c1ccccc1,-2,/,/,/,/,5,/,
COc1ccc(-n2c(SCC(=O)O)nc3sc4c(c3c2=O)CCCC4)cc1,0,0,2,0,-19,-6,/,
N#Cc1ccc(/C=C2\CC3(OC(=O)c4ccccc4)CCCN2C3)cc1 (stereo unspecified),-2,/,/,/,/,-13,/,
CC(C)C[C@@H]1COc2cccc(N3CCCC3)c2S(=O)(=O)N1C,-4,/,/,/,/,-3,/,
Cn1c(SCC2CCCCC2)nnc1-c1ccco1,-3,/,/,/,/,-7,/,
COc1cccc(C2c3c(ncn(-c4ccccc4)c3=N)Oc3ccc4ccccc4c32)c1 (stereo unspecified),1,/,/,/,/,2,/,
O=[N+]([O-])c1cccc(NCCCN2CCC(C(O)(c3ccccc3)c3ccccc3)CC2)c1,-2,/,/,/,/,-2,/,
FC(F)(F)c1ccc(NC(=S)NC2CCCCC2)cc1,3,99*,0,0,-4,14,78*,
CCc1ccc(OCC(=O)NC(NC(=S)Nc2ccc(Cl)cc2)C(Cl)(Cl)Cl)cc1 (stereo unspecified),-1,98*,-2,1,-4,-2,81*,
FC(F)(F)c1cccc(NC(=S)NC2CCCC2)c1,2,100*,2,2,-2,-2,83*,
CSc1cccc(NC(=O)/C=C/c2cccc(Cl)c2)c1,7,73*,2,0,30,15,82*,
O=S(=O)(c1ccc(NC(=S)NCCc2ccccc2)cc1)N1CCOCC1,3,67*,0,0,9,9,85*,
COc1ccc(N2CCN(CC(O)COc3ccc4c(c3)CCC4)CC2)cc1 (stereo unspecified),0,1,0,0,-2,7,/,
CN(C)CC1CCCCC1C1(O)c2ccccc2CSc2sccc21 (stereo unspecified),-1,57*,-8,2,-36,-3,-5,MPTP abs DR=18*;MPTP counter DR=>80

# Bioassay records from PubChem.
